This passage reports Ratio results from ChEMBL document CHEMBL1122384, “Synthesis and evaluation of 24-(isopropyl[75Se]seleno)chol-5-en-3 beta-ol” (J Med Chem, 1983).

SMILES strings stand for the structures.

Format in all cases: functional
Test [1] is described as follows: Adrenal/Tissue ratio calculated from percent dose per gram of tissue determined after 1 day intravenous administration from pancreas. In a few lines:
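Female Fischer 344 rats (160–180 g), food and water ad libitum, lightly anaesthetized with Et2O. [75Se]-labelled steroid was given in Tween 80–EtOH–saline, 5–10 μCi, by lateral tail-vein injection. Rats were killed by decapitation under Et2O; organs were rinsed, blotted, weighed and gamma-counted. Adrenal/tissue ratio is from % dose/g, mean of three rats per time point.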

Test [2] in a line: Adrenal/Tissue ratio calculated from percent dose per gram of tissue determined after 1 day intravenous administration from kidney. In a few lines:
(§1)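 Female Fischer 344 rats (160–180 g), fed ad libitum. Steroid dissolved in EtOH, formulated in Tween 80–EtOH–saline, 5–10 μCi in 1 mL given into a lateral tail vein under light Et₂O anesthesia. Organs removed 1 day post-injection, rinsed, blotted, weighed and gamma counted, 3 rats per time point. Ratios taken from adrenal vs tissue % dose/g.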

The nature of test [3]: Adrenal/Tissue ratio calculated from percent dose per gram of tissue determined after 1 day intravenous administration from liver. The method, boiled down: as §1
The nature of test [4]: Adrenal/Tissue ratio calculated from percent dose per gram of tissue determined after 1 day intravenous administration from spleen. The method, boiled down: as §1
Test [5] can be described thus: Adrenal/Tissue ratio calculated from percent dose per gram of tissue determined after 1 day intravenous administration from ovaries. The method, boiled down:
as §1

Test [6] in a line: Adrenal/Tissue ratio calculated from percent dose per gram of tissue determined after 1 day intravenous administration from blood. In a few lines:
as §1

A short description of test [7]: Adrenal/Tissue ratio calculated from percent dose per gram of tissue determined after 1 day intravenous administration from lung. In a few lines: as §1

Turning to `CC(C)[Te]CCCC(C)C1CCC2C3CC=C4CC(O)CCC4(C)C3CCC12C` (configuration not stated), the Ratio in test [1] is recorded as 122; in test [2], 56.2; in test [3], 27.1; in test [4] it was 14; in test [5], 4.9; in test [6] it was 54.8. Moreover, in test [7], the Ratio is reported as 18.7.
